Screens from PubChem BioAssay.
Hits are enriched below; roughly 2.6% of the tested compounds scored in any of these assays.
RAD54 branch = RAD54 (human) branch migration inhibition; Q92698; RAD54 Holliday junction branch migration, FAM/BHQ fluorescence; inhibition, % at 10.4 µM; 360,000 tested, 0.14% active;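 active = mean normalized replicate activity at least 40 and at least half of replicates scoring 40 or more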;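 also: 0% = median of neutral control wells and 100% = median of positive control wells; inhibitors cause a drop in the FAM fluorescence signal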
E-sel inducer = E-selectin induction on HUVECs; 260,000 tested, 0.37% active; AID 686992; activation, % at 7.58 µM; HUVEC E-selectin immunofluorescence imaging; normalized: neutral wells 0, TNF-alpha wells 100;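 active = mean E-selectin-positive cell signal at least 10% of the positive control, reached in at least 60% of replicates, without over 20% cell loss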
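Read-out: % PE-positive cells | Test system: HUVEC | Doses: One compound dose added by pin transfer | Buffer or medium: EGM-2 over gelatin coat | Signal: Immunofluorescence imaging | Benchmarks: TNF-alpha, DMSO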
Ecoli rRNA inh = inhibitors of bacterial rRNA selective over humanized ribosomes. E. coli WT GFP vs humanized-ribosome RFP mutants, fluorescence, 24 h; stronger effect = lower value; DMSO median 0, no signal -100. 350,000 tested, 1.6% active. GFP signal change (wild-type ribosome), % (no concentration beside the values);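 active = significant combined selectivity score with lowered wild-type GFP, culture density cut under 30%, mutant RFP and density less affected; inactive = any of these conditions unmet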
RAD52 anneal inh = inhibitors of human RAD52 DNA annealing. recombinant RAD52 DNA annealing, FRET fluorescence. inhibition, % at 18.7 µM. 360,000 tested, 0.46% active;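 active = every replicate showing at least 50% inhibition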
Target sequence (P43351 whole entry, looked up): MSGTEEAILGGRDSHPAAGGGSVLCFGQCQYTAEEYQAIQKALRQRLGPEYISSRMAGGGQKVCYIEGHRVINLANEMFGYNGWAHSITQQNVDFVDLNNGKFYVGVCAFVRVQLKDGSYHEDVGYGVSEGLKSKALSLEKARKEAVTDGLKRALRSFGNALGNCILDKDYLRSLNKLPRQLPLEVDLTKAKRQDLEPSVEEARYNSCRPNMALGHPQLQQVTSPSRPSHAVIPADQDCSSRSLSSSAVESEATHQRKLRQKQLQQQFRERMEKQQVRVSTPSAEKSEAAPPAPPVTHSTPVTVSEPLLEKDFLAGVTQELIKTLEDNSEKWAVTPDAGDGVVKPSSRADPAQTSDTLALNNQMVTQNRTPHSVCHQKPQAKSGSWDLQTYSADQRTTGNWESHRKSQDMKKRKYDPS
INS-1E GSIS act = primary screen for activators of insulin secretion dependent on glucose, INS-1E cells, GLuc reporter luminescence. INS-1E GLuc reporter insulin secretion, 2-3 h. activation, % at 16.6 µM. 370,000 tested, 0.61% active. AID 743287;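 active = lowest replicate activation of at least 40%, so every replicate reaches that level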;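 also: 0% = median of neutral control wells and 100% = median of IBMX positive control wells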
AF4-AF9 inh = MLL-AF4/AF9 protein interaction inhibition; P42568; AlphaScreen, biotin-AF4 peptide binding to FLAG-AF9; inhibition, % at 10 µM; 350,000 tested, 0.47% active; AID 651704;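 active = every replicate reaching a set inhibition limit, whatever the replicate mean, cut at about 25% in these data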;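 also: 0% = plate neutral control median and 100% = total signal loss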
* = called active by the depositor; x = no result shown; ! = a repeat was not active.

SMILES	RAD54 branch	E-sel inducer	Ecoli rRNA inh	RAD52 anneal inh	INS-1E GSIS act	AF4-AF9 inh
Cc1ccc(CSCC(=O)Nc2ccc3c(c2)OCO3)cc1	13	x	-30*	-7	8	x
CC(C)CC#Cc1cnc2c(c1)C(=O)N([C@H](C)CO)C[C@H](C)[C@H](CN(C)C(=O)Cc1ccncc1)O2	-1	0	-2	15	1	0
C[C@@H]1CCCCO[C@@H](CN(C)C(=O)Nc2cccc3ccccc23)[C@@H](C)CN([C@H](C)CO)C(=O)c2cc(NC(=O)Nc3ccc(F)cc3)ccc2O1	-6	0	-1	-19	12	-1
O=C(Nc1cccc(F)c1)N[C@@H]1CC[C@H](CCNS(=O)(=O)c2cccc(Cl)c2)O[C@@H]1CO	2	0	-5	-18	-22	1
C[C@@H]1CCCCO[C@H](CN(C)C(=O)c2ccccc2)[C@@H](C)CN([C@@H](C)CO)C(=O)c2cc(NC(=O)Cc3ccccc3)ccc2O1	-7	0	-6	-10	-24	-2
O=C(CN1CCN(c2ccc(O)cc2)CC1)Nc1ccccc1C(=O)NCCc1ccccc1	-2	66*	-25*	-5	-5	4
Cc1noc(C)c1S(=O)(=O)Nc1ccc2c(c1)C(=O)N([C@H](C)CO)C[C@H](C)[C@@H](CN(C)S(=O)(=O)c1ccc(F)cc1)OCCCC[C@H](C)O2	-7	1	-5	82*	-6	0
CCC(CC)C(=O)N(CCc1ccc(OC)cc1)Cc1nc2ccccc2c(=O)[nH]1	-8	x	-51*	-19	-67	7
CN1c2ccc(-c3cccc(F)c3)cc2[C@H]2[C@H](CCN2C(=O)C2CCC2)[C@H]1CO	x	-1	-48	-2	-23	28*
Cc1ccc(NC(=O)CCl)cc1S(=O)(=O)N1CCCCCC1	x	x	-16*	-21	-7	-1
CCCNC(=O)Nc1ccc2c(c1)C(=O)N(C)C[C@H](OC)[C@H](C)CN(C(=O)CC)[C@H](C)CO2	1	0	1	x	-2	x
Cc1ccccc1Nc1c([N+](=O)[O-])cncc1[N+](=O)[O-]	-6	0	7	9	16	-5
O=C(O)c1cccc(S(=O)(=O)N(Cc2ccccc2)c2ccc(Cl)cc2)c1	-12	0	-44*	-14	0	-2
COc1ccc(-c2ccc3c(c2)[C@@H]2[C@@H](CCN2C(=O)C2CCCC2)[C@H](CO)N3C)cc1	x	0	-17	24	-21	35*
S=C(NCc1ccccc1)Nc1cccc2cnccc12	-9	x	14	-6	-27	3
O=C(Nc1ccc2c(c1)OCCO2)C(=S)NCc1ccccc1	x	3	-32*	-24	11	-4
COc1ccc(CCNC(=O)CCC(=O)c2cccs2)cc1OC	-14	0	7	-7	103*	0
C[C@H](NC(=O)C[C@@H]1CC[C@@H]2[C@H](COC[C@H](O)CN2C(=O)Nc2cccc(F)c2)O1)c1ccccc1	0	0	-15	7	-11	-1
CCCN1C[C@H](C)[C@H](OC)CN(C)C(=O)c2cc(NC(=O)c3ccc(F)cc3)ccc2OC[C@@H]1C	4	0	4	6	2	-1
O=C(Nc1cccc(F)c1)N1[C@@H]2CNC[C@H]1C2c1ccc(-c2cccc(F)c2)cc1 (some centres undefined)	x	0	-60	54*!	-18	-3
CCn1c(-c2sc(-c3ccccc3)nc2C)n[nH]c1=S	x	x	-30*	-18	17	-3
Cc1cc(C)c2nc(NC(=O)c3ccc4c(=O)n5c(nc4c3)CCCCC5)sc2c1	x	35*	-2	-7	-5	-6
CC(Sc1ncnc2sc(-c3ccccc3)cc12)C(=O)N1CCNC1=O (centres undefined)	-3	39*	9	-16	6	-1
Cc1ccc(C2=NS(=O)(=O)N(C)C(C(=O)NC3CCCCC3)=C2)cc1	0	x	-4	-4	-32	3
Cc1ccc([N+](=O)[O-])cc1S(=O)(=O)NCCc1c(C)[nH]c2c(C)cccc12	3	0	-20*	-6	-41	4
SMILES	RAD54 branch	E-sel inducer	Ecoli rRNA inh	RAD52 anneal inh	INS-1E GSIS act	AF4-AF9 inh
CN(c1ccccc1)c1nc(N)c([N+](=O)[O-])c(N2CCCC2)n1	-3	2	-27*	-11	-11	3
O=c1c2cc3c(nc2[nH]c(=S)n1-c1ccccc1)CCCC3	-10	0	4	-27	-3	-2
CCn1ccc(C(=O)Nc2ccccc2SC)n1	x	x	-1	-11	41*	-4
O=C(Nc1cccc(Cl)c1)c1cnn2cccnc12	-6	x	x	x	58*	x
C[C@@H](NC(=O)C[C@@H]1C[C@@H]2c3cc(NC(=O)c4ccc5c(c4)OCO5)ccc3O[C@@H]2[C@H](CO)O1)c1ccccc1	0	0	3	2	4	-3
COc1ccc(NC(=O)N2CCCCN3[C@H](C2)[C@H](c2ccc(C#Cc4ccccc4)cc2)[C@@H]3CO)cc1	-1	x	x	x	x	x
COc1ccc(-c2cc(-c3ccco3)[nH]c(=O)c2C#N)cc1OC	-33	x	21	-163	52*	3
COc1cccc(OCc2nc3c4cnn(-c5ccccc5)c4ncn3n2)c1	10	x	x	x	57*	x
S=c1[nH]c2ccc(Cl)cc2[nH]1	-2	x	x	x	x	x
CCN(CC)S(=O)(=O)c1cc(NS(=O)(=O)c2cccc(Cl)c2Cl)ccc1C	-8	-2	-38*	-10	-19	2
CCCCc1nnc2c(N(C)S(=O)(=O)c3ccccc3)nc3ccccc3n12	-18	x	0	8	44*	-7
O=C(NNC(=O)c1ccccc1OCc1ccc(F)cc1)c1ccccc1O	-3	1	x	-12	x	0
O=C(O)COc1ccc(/C=C/c2nc(-c3ccccc3O)n[nH]2)cc1	-6	0	-17*	-8	2	-6
C[C@@H]1CN([C@@H](C)CO)C(=O)c2cc(NC(=O)Nc3ccc4c(c3)OCO4)ccc2O[C@@H](C)CCCCO[C@@H]1CN(C)Cc1ccc2c(c1)OCO2	6	x	4	-1	-33	4
Nc1ccc(CC(N)c2csc(Nc3cc(Oc4ccccc4)ncn3)n2)cc1 (centres undefined)	-2	0	-2	-27	-6	25*
C[C@H]1CCCCO[C@H](CN(C)C(=O)Nc2ccc(F)cc2)[C@@H](C)CN([C@@H](C)CO)C(=O)c2cc(NS(=O)(=O)c3cccs3)ccc2O1	1	0	4	5	-16	-13
CC(C)c1ccc(OCC(=O)NNC(=O)c2cnccn2)cc1	x	x	-28*	-20	2	2
Cc1ccc(S(C)=O)cc1-n1c(=O)n(Cc2ccccc2)c(=O)c2[nH]cnc21 (centres undefined)	-3	0	-3	14	11	1
CCC(=O)N1[C@H](CO)[C@H](c2ccc(-c3ccccc3OC)cc2)[C@H]1CNC(C)=O	x	0	0	-8	-7	0
